Data set [1] concerns RKO. Nature of the data set: Drug metabolism in doxycyclin-induced Tet-On gene expressing human RKO cells producing 3-phosphoglycerate kinase assessed as radioactive 2', 3'-didehydro-3'-deoxy-4'-ethynylthymidine triphosphate accumulation after 16 hrs assessed per 10^6 cells by HPLC analysis. The class given is ADME, cell-based. The gist of the method:
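Tet-On PGK RKO cells (5 x 10^5 per dish) were induced with doxycycline at 0, 50 or 100 ng/ml for 48 or 72 h, then given 2 µM [5'-3H]4'-Ed4T (478 mCi/mmol) for 16 h. Cells were washed in cold PBS with 20 µM dipyridamole and extracted with 15% TCA. Neutralized extracts went through SAX-HPLC with radiometric detection, expressed as pmol/10^6 cells, mean of three experiments.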

In data set [2] the test system is CCRF-CEM. Nature of the data set: Stability in human CEM cells assessed as intracellular radioactive phosphorylated metabolite accumulation at 2 uM incubated for 24 hrs measured after 8 hrs of compound removal assessed per 10^6 cells. The class given is ADME, cell-based. The gist of the method: (§1)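 CEM cells were loaded with 2 µM [3H]analog (75 mCi/mmol) for 24 h, washed, and resuspended in drug-free medium. Intracellular metabolites were then measured by SAX-HPLC with radiometric detection at 0, 2, 4, 8, 12 and 24 h after removal. Values are pmol/10^6 cells, mean ± SD of three experiments.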

The test system of data set [3] is RKO. The experiment in a line: Drug metabolism in doxycyclin-induced Tet-On gene expressing human RKO cells producing thymidylate kinase assessed as radioactive 2', 3'-didehydro-3'-deoxy-4'-ethynylthymidine diphosphate accumulation after 16 hrs assessed per 10^6 cells by HPLC analysis. The class given is ADME, cell-based. The gist of the method:
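TMPK Tet-On RKO cells were seeded at 5 x 10^5 per dish with doxycycline at 0, 50 or 3,000 ng/ml for 48 or 72 h, then pulsed for 16 h with 2 µM [5'-3H]4'-Ed4T (478 mCi/mmol). After a cold PBS wash containing 20 µM dipyridamole, cells were extracted with 15% TCA and neutralized with trioctylamine/trichlorotrifluoroethane. Metabolites were quantified by radio-HPLC as pmol/10^6 cells, n=3.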

Data set [4] deals with CCRF-CEM. The experiment in a line: Drug metabolism in human CEM cells assessed as radioactive zidovudine triphosphate accumulation at 2 uM assessed per 10^6 cells. The following applies: TDE = time-dependent effect. In kind it is ADME, cell-based. The gist of the method: (§2)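 CEM cells (2 x 10^7/ml) in RPMI 1640 with 10% dialyzed FBS were incubated at 37°C with 2 µM [3H]analog (75 mCi/mmol) and harvested at 2, 4, 8, 12, 16 and 24 h. Cells were washed in ice-cold PBS with 20 µM dipyridamole and extracted with 15% TCA. Neutralized extracts were separated on a Partisil SAX column with an H2O to 300 mM potassium phosphate gradient and radiometric detection, reported as pmol/10^6 cells, mean ± SD of three experiments.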

Data set [5] deals with CCRF-CEM. The experiment in a line: Drug metabolism in human CEM cells assessed as radioactive 2', 3'-didehydro-3'-deoxy-4'-ethynylthymidine diphosphate accumulation at 2 uM assessed per 10^6 cells. The following applies: TDE = time-dependent effect. The class given is ADME, cell-based. Summed up:
as §2

Data set [6] relates to CCRF-CEM. Nature of the data set: Stability in human CEM cells assessed as intracellular radioactive triphosphate metabolite accumulation at 2 uM incubated for 24 hrs measured after 24 hrs of compound removal assessed per 10^6 cells. In kind it is ADME, cell-based. The gist of the method: as §1
Data set [7] has as its system Human immunodeficiency virus 1. The experiment in a line: Antiviral activity against 0.1 MOI HIV1 3B in 24 hrs pretreated human TZM-b1 cells infected 24 hrs post drug removal assessed as inhibition of viral replication at 1 to 6 uM measured 24 hrs postinfection by luciferase assay.
Data set [8] concerns CCRF-CEM. Nature of the data set: Drug metabolism in human CEM cells assessed as radioactive zidovudine diphosphate accumulation at 2 uM assessed per 10^6 cells. In kind it is ADME, cell-based. The following applies: TDE = time-dependent effect. The gist of the method: as §2

Each structure is given as a SMILES string. Calls of active or inactive are those of the source. The calls are words filed in the database; no cut-off is given here.

As to `C#C[C@@]1(CO)C=C[C@H](n2cc(C)c(=O)[nH]c2=O)O1` [CENSAVUDINE], the Activity result with RKO [1] is listed as “Dose-dependent effect”; in the data set on RKO [3], “Dose-dependent effect”; in the data set with CCRF-CEM [4], “tde”; with CCRF-CEM [5] it was “tde”; with CCRF-CEM [8], “tde”. The figures for the Stability with CCRF-CEM [2] and with CCRF-CEM [6] were 1.07 pmol and 0.2 pmol, respectively. Moreover, in data set [7], the inhibition entry was “Active”.

The values above are taken from ChEMBL document CHEMBL1137646, “Intracellular metabolism and persistence of the anti-human immunodeficiency virus activity of 2',3'-didehydro-3'-deoxy-4'-ethynylthymidine, a novel thymidine analog” (Antimicrob Agents Chemother, 2007).
